# From PubChem BioAssay
# HTRA1 inhibitor: HTRA1 (human) protease inhibition; Q92743; recombinant HTRA1, FP-rhodamine activity-based probe, fluorescence polarization; inhibition, % at 5.96 µM; 0.5% of 340,000 active; in the data active = inhibition above about 36%;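 also: 0% = enzyme with DMSO and 100% = wells lacking enzyme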
# PRMT1 inh: PRMT1 (human) inhibition, primary screen | Q99873 | inhibition, % at 2.79 µM | recombinant PRMT1, activity-based probe fluorescence polarization | 1.3% of 370,000 active | AID 652257;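 active = inhibition above about 21% made by adding two undisclosed values, limit read from the data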
# Target sequence (Q99873 whole entry, looked up): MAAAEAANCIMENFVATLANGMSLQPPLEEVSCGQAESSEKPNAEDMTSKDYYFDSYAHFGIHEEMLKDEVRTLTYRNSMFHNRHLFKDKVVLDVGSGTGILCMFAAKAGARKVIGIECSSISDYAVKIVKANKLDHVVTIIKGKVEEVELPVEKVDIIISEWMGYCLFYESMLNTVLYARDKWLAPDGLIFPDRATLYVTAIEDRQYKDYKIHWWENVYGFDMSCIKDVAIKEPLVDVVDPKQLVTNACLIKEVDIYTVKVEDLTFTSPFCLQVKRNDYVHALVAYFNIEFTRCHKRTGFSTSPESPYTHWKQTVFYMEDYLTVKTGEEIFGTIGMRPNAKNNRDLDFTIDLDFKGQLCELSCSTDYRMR
# mABHD4 FP: ABHD4 (mouse) inhibition, primary FP screen | 0.54% of 370,000 active | inhibition, % at 8.92 µM | purified mABHD4, FP-Rh probe fluorescence polarization | Q8VD66;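 active = inhibition exceeding the mean over every tested compound plus 3 SD, cut at about 30% in these data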;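 also: 0% = plate median of compound wells and 100% = S159A mutant with DMSO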
# Target sequence (Q8VD66 whole entry, looked up): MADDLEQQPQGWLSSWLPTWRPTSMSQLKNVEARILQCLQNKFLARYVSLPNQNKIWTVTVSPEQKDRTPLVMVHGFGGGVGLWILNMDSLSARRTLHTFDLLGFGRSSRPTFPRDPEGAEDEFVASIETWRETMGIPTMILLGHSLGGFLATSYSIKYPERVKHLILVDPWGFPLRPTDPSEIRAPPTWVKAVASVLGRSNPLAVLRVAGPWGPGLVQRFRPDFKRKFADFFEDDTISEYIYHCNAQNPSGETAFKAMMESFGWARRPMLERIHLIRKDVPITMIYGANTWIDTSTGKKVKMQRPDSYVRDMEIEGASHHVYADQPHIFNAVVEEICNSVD
#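 assay system = mABHD4 protein | compound dosing = single nominal dose of 8.92 µM, 0.89% DMSO final | read-out basis = percent inhibition of probe binding, normalized to plate controls | schedule = Enzyme–compound pre-incubation 45 min, then probe 60 min, both 25 °C | detection = fluorescence polarization, excitation 525 nm, emission 598 nm, BODIPY TMR filters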
# TCR-CD3 inh: human TCR-CD3 binding inhibition; TAMRA-labeled TCR probe fluorescence, biochemical; 0.37% of 360,000 active; inhibition, % at 9.4 µM; in the data active = inhibition above about 19%;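 also: recombinant mutant TCR 2C K166C tagged with TAMRA read by polarization; 0% = receptor in buffer alone and 100% = receptor with positive control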
# PAD4 inh: PAD4 (human) enzyme inhibition; Q9UM07; recombinant PAD4, RCA probe fluorescence polarization; inhibition, % at 6.36 µM; 0.41% of 330,000 active; AID 485272;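 active = percent inhibition above a cutoff equal to the mean of all tested compounds plus 3 SD, cut at about 15% in these data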;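 also: 0% = PAD4 with RCA probe and DMSO and 100% = probe without PAD4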
# SIAE inh: inhibitors of human sialic acid acetylesterase SIAE; SIAE FP-Rh probe binding, fluorescence polarization; 0.69% of 370,000 active; inhibition, % at 9.66 µM; Q9HAT2;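 active = inhibition above a cutoff: mean of compounds within the control limits plus 3 SD of those, cut at about 17% in these data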;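 also: 0% = plate median of compound wells and 100% = probe without SIAE protein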
# SIAE inh conf: confirmation of human SIAE inhibitors; shares compounds with SIAE inh; SIAE FP-Rh activity-based probe, fluorescence polarization; inhibition, % at 9.66 µM; 13% of 2,300 active;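 active = mean inhibition of the replicates above the hit cutoff set in the primary screen, cut at about 17% in these data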;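 also: 0% = SIAE with DMSO and probe and 100% = probe without SIAE; inhibitors lower polarization as more probe stays unbound to SIAE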
# An asterisk follows results filed as active; . = no result given. The list is not random: actives were taken first. Their share in the collection is about 2.9%.
SMILES,HTRA1 inhibitor,PRMT1 inh,mABHD4 FP,TCR-CD3 inh,PAD4 inh,SIAE inh,SIAE inh conf
O=C(NCc1cccs1)C1CCN(S(=O)(=O)c2ccc([N+](=O)[O-])cc2)CC1,.,-2.8,-2.0,.,.,7.3,.
CC(=O)N1CCC2(CC1)C/C(=N\NC(=S)Nc1ccccc1C)c1cc(O)ccc1O2,9.6,2.4,15.2,3.5,1.6,18.3*,6.7
COc1ccc(NS(=O)(=O)c2ccc(C)c(C(=O)NNC(=O)c3ccccc3O)c2)cc1,13.8,7.0,-16.1,5.4,-5.6,4.8,.
Cn1c(N)c(N=O)c(=O)n(C)c1=O,0.9,-8.6,-0.5,6.3,-4.3,17.1*,1.5
CC1(C)CC(=O)c2cc(N=C/C(C(=O)c3ccccc3)=C(\O)c3ccccc3)c(=O)oc2C1,7.8,-1.1,2.7,6.2,1.9,17.2*,1.5
COc1ccccc1NC(=S)N/N=C1\CC(C)(C)Oc2ccc(O)cc21,-0.3,0.5,15.0,-6.2,-1.1,33.8*,12.4
CCCCc1c(O)nc(SCC(=O)Nc2ccc(C)cc2)n(-c2ccc(OC)cc2)c1=O,1.5,9.0,-0.6,-5.4,-2.0,3.8,.
CCCn1ncc([C@@H]2C[C@H]3CN(Cc4cccc(Cl)c4)C(=O)[C@]34CCCN24)c1C,4.6,-4.9,-1.2,14.1,3.6,18.2*,-3.9
CC1(NC(=O)Nc2cccc3ccccc23)CCS(=O)(=O)C1 (centres undefined),3.8,3.9,-9.8,3.1,-7.6,22.2*,1.5
COc1ccc(/C=N\NC(=O)CN2CCN(Cc3ccccc3)CC2)cc1OCc1ccccc1,.,-6.5,2.5,.,.,-6.3,.
O=C(CSc1nc(O)c(C2CCCCC2)c(=O)[nH]1)NCC1CCCO1 (centres undefined),6.2,-0.4,7.4,-4.2,8.3,17.2*,5.5
COc1ccc(/C=N\NC(=O)C2COc3ccccc3O2)cc1O (centres undefined),5.7,-3.2,12.4,17.3,0.8,6.8,.
Cc1cccc2c(N=O)c(O)[nH]c12,35.4,-1.2,5.2,5.9,-8.5,45.5*,42.5*
Cc1ccc(S(=O)(=O)Nc2cccnc2Oc2ccc(Cl)cc2)cc1,-1.1,5.4,-7.2,-8.6,-0.6,-3.2,.
NC(=O)c1ncn([C@@H]2O[C@H](C(=O)N[C@H](Cc3ccccc3)C(=O)N3CCN(CC(=O)Nc4ccccn4)CC3)[C@@H](O)[C@H]2O)n1,.,-1.6,4.9,6.1,.,44.2*,38.5*
COc1cc(NC(=O)CSc2nc3ncnc(N)c3[nH]2)c(C(=O)O)cc1OC,-2.6,-0.5,-5.0,-1.1,-3.5,17.8*,0.5
COc1ccc(O)c(C=Nc2cc(NC(C)=O)c(Cl)cc2Cl)c1,-0.6,-0.8,-5.4,-6.7,1.7,17.5*,0.7
CCCn1c(=O)[nH]c(=O)c2c1nc(-c1ccc(C#N)cc1)n2CCOC,2.6,0.7,5.3,-5.2,-0.8,17.5*,-1.3
CN1/C(=C/C=C(C#N)C#N)C(C)(C)c2ccccc21,-5.9,-2.6,-6.7,-13.9,2.4,24.6*,80.8*
CCCCN1CCN=C1N(C)C,3.5,2.0,0.3,6.5,-0.1,17.2*,2.9
COc1ccc(NS(=O)(=O)c2cc(NC(=O)c3cccs3)ccc2N2CCCC2)cc1,-26.1,-2.6,-13.3,1.5,2.4,26.0*,-31.1
CC(=O)Nc1ccc(N2C(C(C)=O)=NN(c3ccc(Cl)cc3)C2c2sccc2C)cc1 (centres undefined),-5.7,-2.0,-8.2,3.4,1.7,21.3*,5.0
COc1ccc(CNC(=O)COC(=O)C2CC2C)cc1OC (centres undefined),15.4,-1.4,5.5,-2.5,-4.4,23.9*,-1.9
O=C(Oc1ccc(Cl)c2cccnc12)N1CCOCC1,2.7,3.4,-20.0,-8.0,2.0,-6.0,.
Fc1ccc(-c2cc(-c3nnc4sc(-c5cccs5)nn34)[nH]n2)cc1,.,2.1,-16.6,.,.,-8.8,.
SMILES,HTRA1 inhibitor,PRMT1 inh,mABHD4 FP,TCR-CD3 inh,PAD4 inh,SIAE inh,SIAE inh conf
CC(=O)Nc1nnc(CCN2CCCCC2)s1,7.5,-2.5,3.4,4.4,3.9,-2.5,.
OC1C2CN3CCN(C2)CC1(Cc1ccccc1)C3 (centres undefined),1.8,-1.5,4.2,11.9,-1.2,20.9*,-1.6
CC(C)(C)OC(=O)NCc1cc(F)ccc1/C=C/S(=O)(=O)NCc1ccccc1,.,5.5,-4.6,.,.,0.6,.
O=c1oc2ccccc2nc1/C=C(O)/C=C/c1ccc(F)cc1,3.0,5.4,23.7,1.5,-4.7,0.1,.
COc1ccc(OC)c(CN2C(=O)COc3ccccc3C2c2nnnn2C2CCCC2)c1 (centres undefined),.,2.8,-7.3,.,.,5.0,.
COC(=O)[C@]12C[C@H](CC(=O)NCc3cccc(C(F)(F)F)c3)C(=O)N(Cc3ccco3)C1=C[C@H](C1CCCC1)O[C@@H]2C,.,-8.2,-12.2,.,.,-4.6,.
CCCOC(=O)c1cc(-c2ccc(/C=C3/C(=O)N(C)C(=O)C(C#N)=C3C)o2)ccc1Cl,-21.5,.,.,.,-15.6,.,.
CCN1CCC(NCCc2ccc(F)cc2)CC1,11.9,-0.8,-2.0,2.2,5.7,-11.4,.
CC(=O)N1CCC2(CC1)C/C(=N\NC(=S)Nc1ccccc1F)c1cc(O)ccc1O2,5.9,10.1,7.5,-8.6,1.0,10.6,.
c1ccc(-c2c[nH]c3[n+]2CCCCC3)cc1,-5.2,-0.7,-0.3,4.3,7.5,18.8*,-0.9
CC(=O)C1(C(=O)NCc2ccccc2)CC(c2ccccc2C(F)(F)F)=NO1 (centres undefined),.,-1.4,1.0,.,.,7.0,.
COc1ccc(-n2nnc3c(=O)n(C/C=C/c4ccccc4)cnc32)cc1,0.6,-2.1,4.2,-6.6,-3.2,20.6*,-3.4
Cc1cc(C)cc(NC(=S)NCc2ccc3[nH]c4c(c3c2)CCCC4)c1,2.8,1.6,3.0,-9.2,-2.3,17.2*,2.2
O=C(Cc1csc(NC(=O)c2ccccc2)n1)NO,6.7,0.2,12.0,-6.5,-1.9,22.2*,15.0
CC(C)(C)c1ccc(C(=O)N2CCNCC2)cc1,0.1,-1.5,-1.4,-3.9,-2.3,0.5,.
O=C(Nc1cccc([N+](=O)[O-])c1)c1ccncc1,5.3,-0.1,0.4,-4.4,-7.6,6.9,.
O=C(/C=C/c1ccc(O)cc1)c1ccc(NC2=C(N3CCCCC3)C(=O)c3ccccc3C2=O)cc1,6.3,8.4,-8.0,1.1,9.5,-5.6,.
COc1cc2c3c(c1)C(C)=CC(C)(C)N3C(=O)C2=O,8.7,2.2,7.2,3.2,3.1,8.4,.
CC(C)C1=CC2C3C(=O)N(c4ccccc4)C(=O)C3C1C(=O)C2(C)O (centres undefined),.,-2.7,2.1,7.2,.,20.6*,3.4
